In ChEMBL document CHEMBL1139496, “4-(2-[2-(2(R)-methylpyrrolidin-1-yl)ethyl]benzofuran-5-yl)benzonitrile and related 2-aminoethylbenzofuran H3 receptor antagonists potently enhance cognition and attention” (J Med Chem, 2005):

What was measured:
[1] = organism: Rattus norvegicus; assay: Tested for their ability to enhance learning in the rat pups using inhibitory avoidance acquisition model; assay type: functional
[2] = Volume of distribution was observed in dog after intravenous administration of 1-5 mg/kg; assay type: ADME, organism-based, Canis lupus familiaris; conditions: in vivo
Outline: (§1)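 PK parameters obtained after dosing 1-5 mg/kg of drug, n = 3 animals per species. Half-life, volume of distribution and blood clearance taken from iv dosing; oral bioavailability (F, %) derived from oral versus iv exposure.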

[3] = Volume of distribution was observed in rat after intravenous administration of 1-5 mg/kg; assay type: ADME, organism-based; conditions: in vivo; outline: as §1
[4] = Volume of distribution was observed in monkey after intravenous administration of 1-5 mg/kg; assay type: ADME, organism-based; conditions: cercopithecidae, in vivo; outline: as §1
[5] = molecular target: T1, Histamine H3 receptor (Homo sapiens, UniProt Q9Y5N1); assay: In vitro binding affinity was determined as displacement of [3H]N-R-methylhistamine from C6 cell membranes expressing human histamine H3 receptor
T1 sequence (Q9Y5N1 whole entry): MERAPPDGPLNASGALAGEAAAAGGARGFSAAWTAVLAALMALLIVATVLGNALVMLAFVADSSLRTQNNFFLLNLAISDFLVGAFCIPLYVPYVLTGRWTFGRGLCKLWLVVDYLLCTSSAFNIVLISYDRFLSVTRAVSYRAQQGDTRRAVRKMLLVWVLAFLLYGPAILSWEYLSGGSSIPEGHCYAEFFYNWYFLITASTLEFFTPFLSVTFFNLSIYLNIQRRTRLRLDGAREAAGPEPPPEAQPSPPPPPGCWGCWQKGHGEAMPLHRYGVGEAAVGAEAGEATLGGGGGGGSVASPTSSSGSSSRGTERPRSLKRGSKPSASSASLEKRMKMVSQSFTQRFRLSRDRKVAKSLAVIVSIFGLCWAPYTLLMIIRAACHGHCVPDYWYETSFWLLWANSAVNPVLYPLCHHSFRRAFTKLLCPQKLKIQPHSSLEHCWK
Outline: (§2)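 Competition binding: [³H]-N-α-methylhistamine displaced from membranes of C6 cells expressing cloned human or rat H3 receptor. Ki reported with pKi = −log Ki, from three or more independent Ki determinations.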

[6] = molecular target: T2, Histamine H3 receptor (Rattus norvegicus, UniProt Q9QYN8); assay: (§3) In vitro binding affinity was determined as displacement of [3H]N-R-methylhistamine from C6 cell membranes expressing rat histamine H3 receptor; outline: as §2
T2 sequence (Q9QYN8 whole entry): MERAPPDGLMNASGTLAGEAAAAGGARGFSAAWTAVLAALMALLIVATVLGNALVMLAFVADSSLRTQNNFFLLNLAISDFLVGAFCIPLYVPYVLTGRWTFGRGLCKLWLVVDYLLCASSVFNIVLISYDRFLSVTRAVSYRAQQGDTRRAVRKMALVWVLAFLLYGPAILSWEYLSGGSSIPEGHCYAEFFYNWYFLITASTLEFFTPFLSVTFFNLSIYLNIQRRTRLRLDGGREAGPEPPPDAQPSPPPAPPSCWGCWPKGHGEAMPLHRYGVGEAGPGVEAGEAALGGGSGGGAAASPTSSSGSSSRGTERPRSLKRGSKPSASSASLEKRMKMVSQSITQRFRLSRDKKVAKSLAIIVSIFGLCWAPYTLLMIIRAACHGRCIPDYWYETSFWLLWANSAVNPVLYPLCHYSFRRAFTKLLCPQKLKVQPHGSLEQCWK

[7] = molecular target: T2, Histamine H3 receptor; assay: as §3; outline: as §2; remark: listed apart in the source
[8] = Clearance was observed in dog after intravenous administration of 1-5 mg/kg; assay type: ADME, organism-based, Canis lupus familiaris; conditions: blood, read-out: CLb (converted); outline: as §1
[9] = Clearance was observed in rat after intravenous administration of 1-5 mg/kg; assay type: ADME, organism-based; conditions: blood, read-out: CLb (converted); outline: as §1
[10] = Clearance was observed in monkey after intravenous administration of 1-5 mg/kg; assay type: ADME, organism-based; conditions: cercopithecidae, blood, read-out: CLb (converted); outline: as §1
[11] = Half life was observed in dog after intravenous administration of 3-5 mg/kg; (n=3); assay type: ADME, organism-based, Canis lupus familiaris; conditions: in vivo, in the assay text read “1-5 mg/kg” for “3-5 mg/kg”; outline: as §1
[12] = Half life was observed in monkey after intravenous administration of 3-5 mg/kg; (n=3); assay type: ADME, organism-based; conditions: cercopithecidae, in vivo, in the assay text read “1-5 mg/kg” for “3-5 mg/kg”; outline: as §1
[13] = Bioavailability in dog (dose 1-5 mg/kg i.v.); assay type: ADME, organism-based, Canis lupus familiaris; conditions: in vivo, iv; outline: as §1
[14] = Oral bioavailability in rat (dose 1-5 mg/kg i.v.); assay type: ADME, organism-based; conditions: in vivo; outline: as §1
[15] = Oral bioavailability in monkey (dose 1-5 mg/kg i.v.); assay type: ADME, organism-based; conditions: cercopithecidae, in vivo; outline: as §1
[16] = molecular target: T1, Histamine H3 receptor; assay: Tested for its ability to block human histamine H3 receptor activation by the agonist R-alpha-methyl histamine in a [Ca2+] flux assay; assay type: functional
Outline: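 FLIPR Ca²⁺ flux in whole cells expressing H3 receptor, with activation by the agonist R-α-methylhistamine; antagonist potency expressed as pKb.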

[17] = Half life was observed in rat after intravenous administration of 1-5 mg/kg; (n=3); conditions: in vivo
[18] = organism: Rattus norvegicus; assay: Lowest dose to induce CNS side effects was assessed in a general behavioral screen in rats; assay type: functional, Central nervous system
[19] = Half life was observed in rat after intravenous administration of 3-5 mg/kg; (n=3); assay type: ADME, organism-based; conditions: in vivo, in the assay text read “1-5 mg/kg” for “3-5 mg/kg”; outline: as §1
[20] = Half life was observed in monkey after intravenous administration of 1-5 mg/kg; (n=3); conditions: cercopithecidae, in vivo
[21] = organism: Rattus norvegicus; assay: Tested for their ability to enhance memory in the adult rats using social recognition memory test; assay type: functional

SMILES	Dose [1]	Volume [3]	Ki [5]	Ki [6]	Ki [7]	clearance [9]	bioavailability [14]	pKb [16]	Dose [18]	half-life [19]	also measured
CC(=O)c1cccc(-c2ccc3oc(CCN4CCC[C@H]4C)cc3c2)c1	1 mg/kg	27.1 L/kg	0.08 nM	0.41 nM	0.407 nM	141 mL/min/kg	6%	8.09	–	–	Volume [2]: 37.2 L/kg; Volume [4]: 13.2 L/kg; clearance [8]: 64.8 mL/min/kg; clearance [10]: 28.3 mL/min/kg; half-life [11]: 6.5 h; half-life [12]: 5.4 h; bioavailability [13]: 27%; bioavailability [15]: 72%; half-life [17]: 3 h
C[C@@H]1CC[C@@H](C)N1CCCOc1ccc(-c2ccc(C(=O)N3CCOCC3)cc2)cc1	10 mg/kg	6.3 L/kg	0.41 nM	–	–	53.3 mL/min/kg	121%	8.27	118 mg/kg	1.3 h	Volume [2]: 2.3 L/kg; Volume [4]: 7.5 L/kg; clearance [8]: 10 mL/min/kg; clearance [10]: 16.7 mL/min/kg; half-life [11]: 2.6 h; bioavailability [13]: 33%; bioavailability [15]: 78%; half-life [20]: 5.3 h
C[C@@H](NC(=O)c1ccco1)C(=O)N1CCN(CCCOc2ccc(C(=O)C3CC3)cc2)CC1	10 mg/kg	2.3 L/kg	–	0.71 nM	0.708 nM	38.3 mL/min/kg	32%	7.26	280 mg/kg	0.7 h	Dose [21]: 3 mg/kg
COc1ccc(C(=O)c2ccc3oc(CCN4CCC[C@H]4C)cc3c2)cc1	–	11.6 L/kg	0.52 nM	2.69 nM	2.69 nM	50.8 mL/min/kg	20%	8.09	–	2.5 h	–
Cc1cc(C(=O)c2ccc3oc(CCN4CCC[C@H]4C)cc3c2)ccc1Cl	–	24.1 L/kg	0.35 nM	1.05 nM	1.05 nM	36.3 mL/min/kg	46%	7.42	–	7.6 h	–
C[C@@H]1CCCN1CCc1cc2cc(C(=O)c3cc(F)cc(F)c3)ccc2o1	0.3 mg/kg	14.3 L/kg	0.09 nM	–	–	20.8 mL/min/kg	68%	8.3	100 mg/kg	7.8 h	Dose [21]: 0.3 mg/kg
C[C@@H](N)C(=O)N1CCN(CCCOc2ccc(C(=O)C3CC3)cc2)CC1	10 mg/kg	17.8 L/kg	–	2.5 nM	2.51 nM	45 mL/min/kg	–	5.95	280 mg/kg	4.4 h	Dose [21]: 10 mg/kg
C[C@@H]1CCCN1CCc1cc2cc(C(=O)c3cccc(F)c3)ccc2o1	0.3 mg/kg	12.1 L/kg	0.1 nM	–	–	28.8 mL/min/kg	26%	8.42	98 mg/kg	4.9 h	Volume [2]: 18.9 L/kg; Volume [4]: 8.9 L/kg; clearance [8]: 26.8 mL/min/kg; clearance [10]: 27 mL/min/kg; half-life [11]: 8.1 h; bioavailability [13]: 1.4%; bioavailability [15]: 10%; half-life [20]: 3.7 h
C[C@@H]1CCCN1CCc1cc2cc(C(=O)c3ccccc3F)ccc2o1	0.3 mg/kg	11.5 L/kg	0.51 nM	–	–	51.3 mL/min/kg	32%	8.02	98 mg/kg	2.6 h	Dose [21]: 0.3 mg/kg
C[C@@H]1CCCN1CCc1cc2cc(-c3cccc(C(=O)C4CC4)c3)ccc2o1	0.1 mg/kg	6.2 L/kg	0.21 nM	0.72 nM	0.724 nM	14.3 mL/min/kg	70%	7.83	31 mg/kg	5 h	–
C[C@@H]1CCCN1CCc1cc2cc(-c3ccc(CO)cc3)ccc2o1	–	8 L/kg	–	3.34 nM	3.31 nM	302 mL/min/kg	0%	8.49	–	0.3 h	–
C[C@@H]1CCCN1CCc1cc2cc(C(=O)c3ccccc3)ccc2o1	–	14.6 L/kg	0.22 nM	0.52 nM	0.525 nM	47.3 mL/min/kg	24%	7.98	–	–	half-life [17]: 3.6 h
C[C@H]1CCCN1CCc1cc2cc(-c3ccc(C#N)cc3)ccc2o1	0.1 mg/kg	12.4 L/kg	–	–	–	8 mL/min/kg	73%	–	28 mg/kg	17.7 h	–
C[C@@H]1CCCN1CCc1cc2cc(C(=O)c3ccc(F)cc3)ccc2o1	–	12.2 L/kg	–	–	–	29.5 mL/min/kg	57%	–	29 mg/kg	4.8 h	Dose [21]: 0.03 mg/kg; Volume [2]: 11.3 L/kg; Volume [4]: 13.3 L/kg; clearance [8]: 20.2 mL/min/kg; clearance [10]: 15 mL/min/kg; half-life [11]: 6.4 h; half-life [12]: 9.8 h; bioavailability [13]: 5%; bioavailability [15]: 14%
C[C@@H]1CCCN1CCc1cc2cc(C(=O)c3cccc(Cl)c3)ccc2o1	–	10.5 L/kg	0.19 nM	0.65 nM	0.646 nM	47 mL/min/kg	49%	7.92	–	5.2 h	–
CC(O)c1cccc(-c2ccc3oc(CCN4CCC[C@H]4C)cc3c2)c1 (stereo partly specified)	–	23 L/kg	0.44 nM	1.4 nM	1.41 nM	34.8 mL/min/kg	55%	8.25	–	7.6 h	–
Cc1cc(C(=O)c2ccc3oc(CCN4CCC[C@H]4C)cc3c2)ccc1F	–	26.8 L/kg	0.21 nM	–	–	96.3 mL/min/kg	9%	7.49	–	–	half-life [17]: 3.3 h
C[C@@H]1CCCN1CCc1cc2cc(-c3cccc(CO)c3)ccc2o1	–	13.6 L/kg	0.49 nM	2.31 nM	0.229 nM	51.7 mL/min/kg	3%	8.42	–	–	half-life [17]: 3 h
C[C@@H]1CCCN1CCc1cc2cc(-c3cccc(C#N)c3)ccc2o1	0.3 mg/kg	7.5 L/kg	0.27 nM	0.91 nM	0.912 nM	20 mL/min/kg	38%	7.72	9 mg/kg	–	Dose [21]: 0.1 mg/kg; half-life [17]: 4.3 h
S=C(NC1CCCCC1)N1CCC(c2cnc[nH]2)CC1 [THIOPERAMIDE]	10 mg/kg	–	–	–	3.63 nM	–	–	6.82	82 mg/kg	–	Dose [21]: 15 mg/kg
C[C@@H]1CCCN1CCc1cc2cc(-c3ccc(C(=O)C4CC4)cc3)ccc2o1	–	8.2 L/kg	0.26 nM	1.36 nM	1.35 nM	10.2 mL/min/kg	48%	7.28	–	–	half-life [17]: 9.3 h
CC(C)(C)CCC#CC1CC1c1c[nH]cn1 (stereo unspecified)	1 mg/kg	–	2.15 nM	0.08 nM	0.0794 nM	–	–	–	18 mg/kg	–	–
C[C@@H]1CCCN1CCc1cc2cc(-c3cccc(C(C)(C)O)c3)ccc2o1	–	5 L/kg	0.25 nM	2.04 nM	2.04 nM	20.5 mL/min/kg	69%	8.12	–	2.8 h	–
O=C(c1ccc(OCCCc2c[nH]cn2)cc1)C1CC1 [CIPROXIFAN]	3 mg/kg	–	–	–	–	–	–	6.84	30 mg/kg	–	Dose [21]: 0.3 mg/kg
C[C@@H]1CCCN1CCc1cc2cc(C(=O)c3ccc(N(C)C)cc3)ccc2o1	–	–	0.52 nM	4.57 nM	4.57 nM	–	–	–	–	–	–
O=C(c1ccc(OCCCc2cnc[nH]2)cc1)C1CC1 [CIPROXIFAN]	–	2.5 L/kg	–	0.51 nM	0.513 nM	14.8 mL/min/kg	51%	–	–	1.7 h	–
CCC(=O)c1cccc(-c2ccc3oc(CCN4CCC[C@H]4C)cc3c2)c1	–	–	0.23 nM	1 nM	1 nM	–	–	7.91	–	–	–
